For one test, the system named is Blood. Nature of the test: Inhibition of TXB2 production in Sprague-Dawley rat whole blood. The test is classed as functional, tissue-based. In short, it runs like this:
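Rat whole blood stimulated with calcium ionophore A23187 at 5 µM, with thromboxane B2 measured. Each run gives the mean of triplicate assays, and values come from at least two runs.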

Test [1] can be described thus: Inhibition of cytosolic phospholipase A2alpha by GLU micelle assay. The method, boiled down:
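Micellar assay with 7-hydroxycoumarinyl-γ-linolenate (GLU) substrate, presenting inhibitor and substrate to the enzyme in high-lipid micelles. Each run gives the mean of duplicate assays, and values come from at least two runs.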

Each structure is given as a SMILES string.

The IC50 is the concentration at which inhibition is half-maximal. Read a high IC50 as lower potency. For the molecule `Cc1ccccc1CS(=O)(=O)NCCc1c(CCOc2ccc(C(=O)O)cc2)c2cc(Cl)ccc2n1C(c1ccccc1)c1ccccc1`, the half-maximal inhibitory concentration (IC50) was 0.03 µM with Blood and 0.06 µM in test [1].

Take `O=C(O)c1ccc(OCCc2c(CCNS(=O)(=O)Cc3ccc4ccccc4c3)n(C(c3ccccc3)c3ccccc3)c3ccc(Cl)cc23)cc1`: the IC50 came out at 0.14 µM with Blood and 0.23 µM in test [1].

Regarding `O=C(O)c1ccc(Cc2c(CCNS(=O)(=O)Cc3ccccc3)n(C(c3ccccc3)c3ccccc3)c3ccc(Cl)cc23)cc1`, the figures for the IC50 (with Blood; in test [1]) were over 10 µM and 33 µM, respectively.

Consider `O=C(O)CCc1ccc(Cc2c(CCNS(=O)(=O)Cc3ccccc3)n(C(c3ccccc3)c3ccccc3)c3ccc(Cl)cc23)cc1`, for which the IC50 in the test on Blood stood at 0.9 µM; in test [1], 2 µM.

In the case of `O=C(O)c1ccc(CCCc2c(CCNS(=O)(=O)Cc3c(F)cccc3F)n(C(c3ccccc3)c3ccccc3)c3ccc(Cl)cc23)cc1`, the figures for the 50% inhibitory concentration (IC50) (in the test with Blood; in test [1]) were 0.36 µM and 0.06 µM, respectively.

Consider `O=C(O)c1ccc(OCCc2c(CCNS(=O)(=O)Cc3ccccn3)n(C(c3ccccc3)c3ccccc3)c3ccc(Cl)cc23)cc1`, for which the IC50 in the test with Blood is 0.35 µM; in test [1], 0.4 µM.

With `O=C(O)c1ccc(OCCc2c(CCNS(=O)(=O)Cc3cccnc3)n(C(c3ccccc3)c3ccccc3)c3ccc(Cl)cc23)cc1`, the half-inhibitory concentration (IC50) in the test on Blood turned out to be 0.36 µM; in test [1], 0.22 µM.

For the molecule `O=C(O)CCc1ccc(OCCc2c(CCNS(=O)(=O)Cc3ccccc3)n(C(c3ccccc3)c3ccccc3)c3ccc(Cl)cc23)cc1`, the figures for the 50% inhibitory concentration (IC50) (in the test with Blood; in test [1]) were 0.07 µM and 0.19 µM, respectively.

As for `O=C(O)c1ccc(S(=O)(=O)CCc2c(CCNS(=O)(=O)Cc3ccccc3Cl)n(C(c3ccccc3)c3ccccc3)c3ccc(Cl)cc23)cc1`, the IC50 turned out to be 0.06 µM in the test with Blood and 0.01 µM in test [1].

`O=C(O)Cc1nc(CCCc2c(CCNS(=O)(=O)Cc3ccccc3)n(C(c3ccccc3)c3ccccc3)c3ccc(Cl)cc23)no1` displayed an IC50 in test [1] of over 20 µM.

As for `CN(CCc1c(CCNS(=O)(=O)Cc2ccccc2)n(C(c2ccccc2)c2ccccc2)c2ccc(Cl)cc12)c1ccc(C(=O)O)cc1`, the IC50 in the test on Blood worked out at 1.8 µM; in test [1] it was 4.3 µM.

For `O=C(O)COc1ccc(Cc2c(CCNS(=O)(=O)Cc3ccccc3)n(C(c3ccccc3)c3ccccc3)c3ccc(Cl)cc23)cc1`, the IC50 was over 10 µM in the test on Blood and 7 µM in test [1].

Regarding `N#Cc1ccccc1CS(=O)(=O)NCCc1c(CCOc2ccc(C(=O)O)cc2)c2cc(Cl)ccc2n1C(c1ccccc1)c1ccccc1`, the IC50 amounted to 0.07 µM in the test with Blood and 0.06 µM in test [1].

For the molecule `O=C(O)c1ccc(OCCc2c(CCNS(=O)(=O)Cc3cccc([N+](=O)[O-])c3)n(C(c3ccccc3)c3ccccc3)c3ccc(Cl)cc23)cc1`, the IC50 came out at 0.07 µM with Blood and 0.11 µM in test [1].

With `N#Cc1cccc(CS(=O)(=O)NCCc2c(CCOc3ccc(C(=O)O)cc3)c3cc(Cl)ccc3n2C(c2ccccc2)c2ccccc2)c1`, the results for the IC50 (with Blood; in test [1]) were 0.16 µM and 0.3 µM, respectively.

As to `N#Cc1ccc(CS(=O)(=O)NCCc2c(CCOc3ccc(C(=O)O)cc3)c3cc(Cl)ccc3n2C(c2ccccc2)c2ccccc2)cc1`, the IC50 is 0.15 µM with Blood and 0.26 µM in test [1].

Regarding `O=C(O)c1ccc(CCCc2c(CCNS(=O)(=O)Cc3ccccc3)n(C(c3ccccc3)c3ccccc3)c3ccc(Cl)cc23)cc1`, the IC50 (with Blood; in test [1]) was 0.07 µM throughout.

`O=C(O)c1ccc(NCCc2c(CCNS(=O)(=O)Cc3ccccc3)n(C(c3ccccc3)c3ccccc3)c3ccc(Cl)cc23)cc1`: the IC50 in the test with Blood is 0.4 µM; in test [1], 0.68 µM.

Turning to `O=C(O)c1ccc(OCCc2c(CCNS(=O)(=O)Cc3ccc([N+](=O)[O-])cc3)n(C(c3ccccc3)c3ccccc3)c3ccc(Cl)cc23)cc1`, the IC50 in the test with Blood is 0.09 µM; in test [1] it was 0.16 µM.

`O=C(O)c1ccc(OCCc2c(CCNS(=O)(=O)Cc3ccccc3)n(C(c3ccccc3)c3ccccc3)c3ccc(Cl)cc23)cc1` gave an IC50 in test [1] of 0.11 µM.
